# From PubChem
# PTEN del growth – growth suppression of PTEN-null HCT116, primary screen, cell-based, CellTiter-Glo. AID 827, 2007. viability, % at 10 µM. HCT116 PTEN-null viability, 60 h; active compounds read low. hit rate 1.2% among 140,000;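 active = viability at or below a set limit, 4 SD under the median of all tested compounds, cut at about 3.7% in these data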;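 note: PTEN knockout HCT116 line with beta catenin targeted HCT116 as companion control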
# Dynein transport – inhibitors of GR-EGFP nuclear translocation, primary screen, dynein cargo transport inhibitor project, imaging, high-content, 3617.4 mouse cells | test concentration mostly 20 µM; stimulated with dexamethasone, 1 µM; active compounds read low | z-score, hits read low | hit rate 0.47% among 220,000;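 active = plate z-score of nuclear minus cytoplasmic receptor signal below a set negative limit, without overly bright fluorescence or cell loss, cut at about -3.5 in these data, passing the limit was not always enough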;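 note: z-score of nuclear minus cytoplasmic ring GR-EGFP intensity difference per well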
#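 Buffer or medium: tet-free medium with charcoal-stripped serum / Also added: dexamethasone agonist, 1.0 µM final, for 30 min / Timing: induction 48 h, compound 1 h, agonist 30 min / Measured by: high-content fluorescence imaging after fixation / Read-out: nuclear-to-cytoplasmic GR-EGFP distribution per well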
# Autophagy HCS – autophagy modulators in MEF cells, primary screen, imaging, high-content, MEF GFP-LC3 | calls only at 10 µM (by protocol) | hit rate 0.98% among 190,000 | MEF GFP-LC3 puncta imaging; test concentration mostly 10 µM;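 active = percentage of spot-positive cells more than 3 SD above its plate mean, without a fluorescence outlier flag or 80% toxicity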;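 note: spot-positive cell cutoff set from DMSO-treated cells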
# L major viab – Leishmania major promastigote growth inhibition, primary screen; hit rate 9% among 200,000; Leishmania major promastigotes, resazurin fluorescence viability; AID 1063, 2008; inhibition, % at 10 µM; in the data active = inhibition above about 50%;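 note: promastigotes grown with compound for 44 hours at 28 °C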
# bCat KO growth – primary screen for growth suppressors in beta-catenin knockout HCT116 cells (colon tumor, human) | HCT116 beta-catenin knockout viability, CellTiter-Glo, 60 h; active compounds read low | viability, % at 10 µM | hit rate 1.5% among 140,000;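 active = viability at or under a set limit, the compound median less 4 SD, cut at about 6% in these data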;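 note: 0% = Hyamine 1622 control at 20 µM and 100% = untreated cell control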
# Dynein inh conf – dynein cargo transport inhibitors, GR-EGFP translocation, confirmation, imaging, high-content imaging, GR-EGFP cells; shares compounds with Dynein transport; 3617.4 GR-EGFP nuclear translocation imaging, dexamethasone-induced; calls only at 20 µM; hit rate 69% among 1,000;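 active = inhibition of receptor movement into the nucleus at or above a set limit in both runs, with normal cell brightness and cell count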;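 note: dexamethasone at 1 µM final in well for 30 min; nuclear minus cytoplasmic GR-EGFP mean intensity difference in channel 2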
# Starred values were filed as active, the others as inactive; i = inactive; / = no result shown; + = active, no number. Only some compounds are listed: those with a hit (about 9.2% of all), similar ones and a draw of the others.
SMILES,PTEN del growth,Dynein transport,Autophagy HCS,L major viab,bCat KO growth,Dynein inh conf
COc1ccc(OC)c(S(=O)(=O)Nc2ccc(O)c3ccccc23)c1,2.0*,-4.2*,i,100*,1.8*,i
O=Cc1[nH]c2ccccc2c1N(C(=O)CCl)c1ccccc1,/,-7.6,/,/,/,+
Cc1ccc(C)n1-c1ccc(C(=O)NN)s1,/,-0.33,i,-7,/,/
COc1cc(/C=C2/C(=O)c3cccc([N+](=O)[O-])c3C2=O)c(Br)cc1O,10,-3.5*,i,100*,7,i
O=C(Nc1nnc(-c2ccco2)o1)c1ccc(N2C(=O)CCC2=O)cc1,/,0.0057,i,-5,/,/
COc1ccc(C(=O)/C=C/C(=O)N(CC(=O)NC2CCCCC2)Cc2ccccc2)c(O)c1,/,-4.6*,i,44,/,+
CCOC(=O)c1ccccc1NC1CC(=O)N(c2ccccc2C)C1=O (stereo not drawn),96,0.84,i,4,101,/
COC(=O)CS(=O)(=O)c1ccc2c(c1)CC(=O)N2,99,-0.051,i,-4,92,/
O=C(O)c1ccccc1C(=O)NC1Cc2ccccc2C1,/,0.22,/,/,/,/
CCN(C(=O)COC(=O)c1[nH]c(=O)[nH]c(=O)c1N)c1ccccc1,/,-0.43,i,-7,/,/
Cc1ccc(NC(=O)COC(=O)[C@@H]2CCCN2C(=O)c2cccs2)cc1S(=O)(=O)N(C)C,/,2.1,/,/,/,/
COC/C=C/C1=CC2=CC(=O)C(C)(OC(=O)c3cnc4ccccc4n3)C(=O)C2=CN1Cc1ccc(OC)cc1 (stereo not drawn),/,-5.2*,/,/,/,+
COCCNC(=O)/C(C#N)=C/C=C/c1ccccc1[N+](=O)[O-],/,-3.5*,i,81*,/,+
Cn1cc([N+](=O)[O-])c(C(=O)Nc2cc(Oc3ccccc3)cc([N+](=O)[O-])c2)n1,1.7*,-3.9*,i,-5,1.6*,+
Cc1ccc(S(=O)(=O)N2CCN(C(=O)Cn3nc(C(=O)O)c4ccccc4c3=O)CC2)cc1,/,-0.29,/,/,/,/
COc1ccc(-c2nnc3n(CCc4ccccc4)c(=O)c4ccccc4n23)cc1OC,81,0.7,i,24,75,/
O=C(NNC(=S)Nc1ccccc1)C1CC1,94,0.18,i,0,101,/
O=C(/C=C/c1ccc(O)c(O)c1)c1ccccc1O,/,-5.4*,/,/,/,+
